The values below come from ChEMBL document CHEMBL1128557, “Synthesis, antitumor activity, and chemical properties of silaplatin and related platinum (II) and platinum (IV) complexes derived from beta-silyl amines” (J Med Chem, 1995).

Broadly, the GI50 is the concentration that inhibits growth by half. A word on the TGI: it is the concentration at which net growth stops.

Series [1] deals with Tumor Cell line. In words: Evaluated in vitro for the log10 molecular concentration that caused 50 % inhibition of tumor growth of 60 human tumor cell lines. It counts as functional, cell-based. An outline of the steps: (§1)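 Cells preincubated 24 h, then exposed to the agent at five 10-fold dilutions (0.01–100 μM for the platinum complexes) for 48 h. Cells fixed in situ and stained; solubilized stain read spectrophotometrically. Panel of leukemia, non-small-cell lung, ovarian and renal lines. Log GI50 or TGI taken per cell line in one experiment, then averaged across lines.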

Series [2] has as its system Tumor Cell line. In words: Evaluated in vitro for the log10 molecular concentration that caused […] tumor growth of 60 human tumor cell lines. The series is classed as functional, cell-based. An outline of the steps:
as §1

The test system of series [3] is Tumor Cell line. In words: The compound was evaluated in vitro for the log10 molecular concentration that caused 50 % of 60 human tumor cell line kills. It counts as ADME, cell-based. An outline of the steps: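 Human tumor cell lines (leukemia, non-small-cell lung, ovarian, renal) were preincubated 24 h. Platinum complexes were then added as five 10-fold dilutions, 0.01–100 μM, for 48 h, followed by in situ fixation and staining, with solubilized stain read spectrophotometrically. Log LC50 (50% cell kill) was averaged across cell lines within one experiment.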

A value given as a limit tells only on which side of the number the result lay.

In the series on Tumor Cell line [1], “[Bis(aminomethyl)diethylsilane]tetrachloroplatinum(IV)” yielded a GI50 of 3.02 µM. In the series on Tumor Cell line [2], this substance came in with a TGI of 46.8 µM.
As for “[Bis(aminomethyl)dimethylsilane]dichloroplatinum (II)”, in the series with Tumor Cell line [3], the “Log LC50” value is given as over -4.01.
